Sampled rows, rich in hits. Any-hit rate of the full collection: about 2.7%.
MC4R ag barr – MC4R agonists recruiting beta-arrestin, primary screen, cell-based, luminescence, agonist arm of biased-ligand search; Melanocortin receptor 4 (Homo sapiens), P32245; U2OS MC4R beta-arrestin complementation; percent of melanotan II response, DMSO zero; activation, % at 8.9 µM; 360,000 tested, 0.98% active;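 active = activation above a per-plate cutoff, the mean activation of sample wells on that plate plus 3 SD, cut at about 8% in these data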
NR2E3 ag-1 – inhibitors of NR2E3-RetCOR corepressor binding, primary screen, NR2E3 agonist project, biochemical, TR-FRET, GST-NR2E3, biotin-RetCOR | 1536-well | inhibition of corepressor binding, % at 4.78 µM | 320,000 tested, 0.12% active;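 active = percent inhibition above the cutoff of mean plus 3 SD of all tested compounds, set per screening campaign, cut at about 20% in these data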
Target sequence (Q9Y5X4 whole entry, looked up): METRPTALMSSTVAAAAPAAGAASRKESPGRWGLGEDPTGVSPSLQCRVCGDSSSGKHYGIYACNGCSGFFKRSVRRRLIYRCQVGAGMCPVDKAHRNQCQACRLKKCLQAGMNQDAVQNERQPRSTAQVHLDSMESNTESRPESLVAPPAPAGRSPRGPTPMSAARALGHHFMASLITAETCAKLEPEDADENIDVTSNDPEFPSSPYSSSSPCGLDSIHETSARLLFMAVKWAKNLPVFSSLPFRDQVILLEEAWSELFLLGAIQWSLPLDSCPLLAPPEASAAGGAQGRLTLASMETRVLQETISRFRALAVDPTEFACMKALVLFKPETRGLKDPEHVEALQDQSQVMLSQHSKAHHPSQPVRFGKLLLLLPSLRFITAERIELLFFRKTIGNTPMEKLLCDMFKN
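Material: NR2E3–RetCOR corepressor complex | Quantity: 1.35 nM GST-tagged NR2E3 final | Schedule: 5 h at 4 °C | Replication: Singlicate compound wells | Reagent: RetCOR corepressor, biotinylated, 7 nM | Controls: Biotin wells as high control, 0.6% DMSO wells as low control | Signal: TR-FRET, Eu(K)-anti-GST donor, streptavidin-D2 acceptor, ex 340, em 617/671 nm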
NR2E3 ag-2 – NR2E3 agonists in two-hybrid cells, primary screen, cell-based, luminescence, CHO-S, Gal4-NCOR/VP16-NR2E3. Photoreceptor-specific nuclear receptor (Homo sapiens), Q9Y5X4. luciferase. inhibition of corepressor binding, % at 3.98 µM. 360,000 tested, 0.35% active;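 active = inhibition above the mean of all tested compounds plus 3 SD, cut at about 70% in these data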;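 also: higher means lower luciferase signal from less NR2E3 corepressor binding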
MC4R antagonist – MC4R antagonists of cAMP signaling, primary screen, cell-based, TR-FRET, antagonist arm of biased-ligand search; Melanocortin receptor 4 (Homo sapiens), P32245; MC4R-expressing cells, MTII-stimulated cAMP, LANCE TR-FRET; inhibition, % at 6.5 µM; 360,000 tested, 0.48% active; AID 540295, 2011;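 active = inhibition above its plate's cutoff, the mean of tested wells on that plate plus 3 SD, cut at about 29% in these data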
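System: U2OS-MC4R stable cell line; Technique: Eu-cAMP/anti-cAMP TR-FRET, emission 671 nm; Repeats: single well per compound; Also added: Melanotan II; Dosing: one concentration, 6.5 µM nominal; Schedule: 30-min compound, 1-h challenge, 1-h detection, room temperature.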
PG9 Ab binder – binders of HIV-1 gp120 antibody PG9, primary screen, biochemical, TR-FRET; AID 624416, 2012; 360,000 tested, 0.43% active; inhibition, % at 6.7 µM; TR-FRET gp120-PG9 antibody binding; in the data active = inhibition above about 8.5%
Rev-erbA mod – modulators of Rev-erb alpha DNA binding, primary screen, biochemical, FITC-DNA, fluorescence polarization, uHTS. Rev-erbα–FITC-DNA binding, 90 min. activity, % at 10 µM. 370,000 tested, 0.79% active. AID 1259318, 2017;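 active = activity above about 14%, limit read from the data; passing the limit was not always enough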
PG9 bind confirm – binders of anti-gp120 antibody PG9, confirmation, biochemical, TR-FRET; shares compounds with PG9 Ab binder; inhibition, % at 6.7 µM; 1,500 tested, 90% active; AID 651571, 2012; TR-FRET PG9 antibody binding; in the data active = inhibition above about 9%
PGV04 Ab binding – binders of control antibody PGV04, counter-screen for PG9 antibody binder project, biochemical, TR-FRET, distinct HIV envelope site; shares compounds with PG9 Ab binder; TR-FRET PGV04 antibody-gp120 binding; 1,500 tested, 95% active; inhibition, % at 6.7 µM; in the data active = inhibition above about 9.5%
PG9 binder DR – small-molecule binders of antibody PG9, dose response, biochemical, TR-FRET, HIV-1 gp120 antibody. shares compounds with PG9 Ab binder. TR-FRET PG9 antibody-gp120 binding inhibition. IC50, µM. 95 tested, under 10 active; in the data active = IC50 below about 10 µM
PGV04 DR counter – binders of control antibody PGV04, dose response, counter-screen for PG9 antibody binder project, biochemical, TR-FRET, distinct HIV envelope site; AID 651937, 2012; IC50, µM; 95 tested, 20% active; shares compounds with PG9 Ab binder; TR-FRET binding to control antibody PGV04
PG126 binding DR – binders of control antibody PG126, dose response, counter-screen for PG9 antibody binder project, biochemical, TR-FRET, distinct HIV envelope site; shares compounds with PG9 Ab binder; TR-FRET binding to antibody PG126, counterscreen; IC50, µM; 95 tested, 20% active; AID 651939, 2012
NR1D1 mod conf – modulators of Rev-erb alpha DNA binding, confirmation, biochemical, FITC-DNA, fluorescence polarization, single point; 90 min; 3,000 tested, 61% active; shares compounds with Rev-erbA mod; activation, % at 25 µM;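 active = activation at or above a set limit, or at least 3 SD above the negative control mean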
RORg DNA counter – modulation of RORgamma DNA binding, dose response, counter-screen for Rev-erb alpha modulator project, biochemical, fluorescence polarization, FITC-DNA | IC50, µM | AID 1259320, 2017 | shares compounds with Rev-erbA mod | purified RORgamma protein-FITC-DNA binding | 910 tested, 8% active;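 active = Compounds whose fitted half-maximal concentration for disrupting protein-DNA binding is below 10 micromolar; the record names Rev-erb in its text, so the target is in doubt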
Each line names hits and unclear results; the compound was inactive in the other large screens (follow-up assays come after a bar, where shown). Rule as the data show it, unless noted: active = IC50 below about 9 µM; inactive = the rest.

CCN(C(=O)COC(=O)c1ccc(OC)c(S(=O)(=O)N(C)Cc2ccccc2)c1)C1CCS(=O)(=O)C1 (centres undefined)	none
CCCC(=O)Nc1c(C(=O)OCC)oc2ccccc12	none
CCOC(=O)c1nn(-c2ccc(Cl)cc2)c2nc(CC)c(C#N)c(=O)n12	PG9 Ab binder 16.4, Rev-erbA mod 33.2 | PG9 bind confirm 20.5 | PGV04 Ab binding 25.0 | NR1D1 mod conf inactive
O=C(CSc1ncccc1-c1nc2ccccc2[nH]1)N1CCc2ccccc21	PG9 Ab binder 13.9, Rev-erbA mod 28.5 | PG9 bind confirm 20.9 | PGV04 Ab binding 33.0 | NR1D1 mod conf 25.1
CCOc1ccccc1NC(=O)CN1CCC(C(=O)c2ccc(OC)cc2)CC1	none
O=C(Nc1ccc2c(c1)C(=O)N(c1ccccc1)C2=O)c1cccs1	PG9 Ab binder 21.7, Rev-erbA mod 19.6 | PG9 bind confirm 28.6 | PGV04 Ab binding 40.4 | NR1D1 mod conf inactive
CS(=O)(=O)c1ccc2nc(NC(=O)c3ccc(Cl)cc3)sc2c1	PG9 Ab binder 58.0, Rev-erbA mod 37.5 | PG9 bind confirm 51.4 | PGV04 Ab binding 64.5 | NR1D1 mod conf inactive
O=C1CN(C(=O)COC(=O)COc2ccc3c(c2)CCC3)c2ccccc2N1	none
CC(C)(C)OC(=O)NC(CCNC=C1C(=O)OC(C)(C)OC1=O)C(=O)O (centres undefined)	none
Cc1cc(C)c2nc(SCC(=O)N3CC(=O)Nc4ccccc43)c(C#N)cc2c1	PG9 Ab binder 12.8, Rev-erbA mod 98.4 | PG9 bind confirm 11.4 | PGV04 Ab binding 23.7 | NR1D1 mod conf 64.0 | RORg DNA counter inactive
O=C(CN1C(=O)c2ccccc2S1(=O)=O)NCCSCc1ccco1	none
COc1ccc(-c2nc(Cc3ccc(Cl)cc3)no2)cc1OC	none
Oc1ccccc1Nc1nc(NCC2CCCO2)c2ccccc2n1 (centres undefined)	none
COC(=O)c1cccc(C23CC4(C2)[C@H](CN(Cc2ccc(-c5ccccc5)cc2)[C@@H]4c2ccccc2)C3c2ccccc2)c1 (some centres undefined)	none
Cc1nc2ccc3nc(NC(=O)c4ccc5c(c4)OCCO5)sc3c2s1	PG9 Ab binder 35.4, Rev-erbA mod 77.9 | PG9 bind confirm 27.0 | PGV04 Ab binding 56.1 | NR1D1 mod conf 39.2 | RORg DNA counter inactive
O=C(Cc1cccc2ccccc12)Nc1ccc(-c2cc3ccccc3oc2=O)cc1	PG9 Ab binder 18.5, Rev-erbA mod 27.1 | PG9 bind confirm 34.9 | PGV04 Ab binding 44.5 | NR1D1 mod conf inactive
O=C(CN1C(=O)NC2(CCCCCC2)C1=O)N1CCC(Cc2ccccc2)CC1	none
Cc1nc(C(=O)Nc2ccccc2Cl)cc2c1[nH]c1ccccc12	PG9 Ab binder 21.7, Rev-erbA mod 21.2 | PG9 bind confirm 11.6 | PGV04 Ab binding 25.9 | NR1D1 mod conf inactive
CCc1ccc(OCC(O)CN2CCC(CN3C(=O)c4cccc5cccc(c45)C3=O)CC2)cc1 (centres undefined)	none
N#Cc1ccc(-c2ccc(OCC(=O)Nc3cccnc3)cc2)cc1	none (no result: NR2E3 ag-1)
CC(=O)Nc1ccc(-c2cc(-c3ccc(NC(C)=O)cc3)nc(-c3ccc(NC(C)=O)cc3)n2)cc1	PG9 Ab binder 28.8, Rev-erbA mod 52.0 | PG9 bind confirm 25.1 | PGV04 Ab binding 45.4 | NR1D1 mod conf 35.3
CCc1c(C)c2ccc(O)c(CN(C)C)c2oc1=O	none
CC(C)CCNC(=O)c1cc2c(=O)[nH]c3ccccc3c2s1	PG9 Ab binder 10.0, Rev-erbA mod 30.3 | PG9 bind confirm 16.9 | PGV04 Ab binding 20.9 | NR1D1 mod conf 22.2
Cc1cc(NCCCOC(C)C)n2c(nc3ccccc32)c1C#N	PG9 Ab binder 10.7, Rev-erbA mod 44.3 | PG9 bind confirm 21.9 | PGV04 Ab binding 32.6 | NR1D1 mod conf inactive
CCCNS(=O)(=O)/C=C/c1ccccc1	none
COc1cccc2cc(C(=O)C3=C(O)C(=O)N(CCN4CCOCC4)C3c3ccc(Cl)cc3)oc12 (centres undefined)	none
Cc1ccc(OCCn2c(NC(=O)c3ccco3)nc3ccccc32)cc1	PG9 Ab binder 19.3, Rev-erbA mod 29.8 | PG9 bind confirm 16.6 | PGV04 Ab binding 25.2 | NR1D1 mod conf inactive
CC(OC(=O)c1cc(Br)ccc1O)C(=O)NCc1ccc2c(c1)OCO2 (centres undefined)	PG9 Ab binder 19.6, Rev-erbA mod 35.2 | PG9 bind confirm 33.0 | PGV04 Ab binding 68.5 | NR1D1 mod conf 22.7
Cc1ccc2nc(-c3cc(-c4ccccc4)no3)cn2c1	PG9 Ab binder 22.6, Rev-erbA mod 36.6 | PG9 bind confirm 29.2 | PGV04 Ab binding 27.8 | PG9 binder DR inactive | PGV04 DR counter inactive | PG126 binding DR inactive | NR1D1 mod conf 18.8

Screening results: PubChem BioAssay, several laboratories
